Assay results of several laboratories.
Each line is one published result; the experiments were not run side by side.
Cell line: NCI-H460
Effect on: cell growth or viability

SMILES | method | tested at | time | measurement | result
Cc1cc(C)n(C(=S)[S][Au][PH](CCCCCC[PH]([Au][S]C(=S)n2nc(C)cc2C)(c2ccccc2)c2ccccc2)(c2ccccc2)c2ccccc2)n1 | SRB |  |  | GI50 | 0.638 µM
CCCCc1n(Cc2ccc3ccccc3n2)cc[n+]1Cc1ccc2ccccc2n1 | SRB |  |  | TGI | 11.6 µM
C/C=C/C(=O)Nc1cc(Nc2nc(Nc3cnn(C)c3)c3sccc3n2)c(OC)cc1N(C)CCN(C)C | MTT |  |  | IC50 | > 50 µM
COc1cc(-c2ccc(-c3ccc(C(=N)N)nc3)s2)cc(OC)c1OC | SRB |  |  | GI50 | 2.1 µM
Cc1n(Cc2ccc3ccccc3n2)cc[n+]1Cc1ccc2ccccc2c1 | SRB |  |  | TGI | 14.4 µM
C=CC(=O)Nc1cc(Nc2nc(N3CCc4sccc4C3)c3cccnc3n2)c(OC)cc1N1CCN(C(C)=O)CC1 | MTT |  |  | IC50 | > 50 µM
CS(=O)(=O)CCNCc1ccc(-c2ccc3ncnc(Nc4ccc(OCc5cccc(F)c5)c(Cl)c4)c3c2)o1 | MTT |  | 72 h | EC50 | 32 µM
COc1ccc(C(=O)/C=C/c2cccc(Cl)c2Cl)cc1S(N)(=O)=O | SRB |  | 48 h | GI50 | 1.9 µM
C=CC(=O)Nc1cccc(Oc2nc(Nc3ccc(N4CCN(C)CC4)cc3)nc3ccsc23)c1 | MTT |  |  | IC50 | 0.642 µM
COc1ccc(C(=O)/C=C/c2cccc3ccccc23)cc1S(N)(=O)=O | SRB | 10 µM |  | inhibition | 98%
CCCc1n(Cc2ccc3ccccc3n2)cc[n+]1Cc1ccc2ccccc2c1 | SRB |  |  | TGI | 10.6 µM
C=C(Cl)C(=O)Nc1cc(Nc2nc(N3CCSCC3)c3sccc3n2)c(OC)cc1N(C)CCN(C)C | MTT |  |  | IC50 | 1.31 µM
C=C(c1ccc(C(=O)O)cc1)c1cc2c(cc1C)C(C)(C)CCC2(C)C | MTT |  | 72 h | EC50 | 52 µM
COc1ccc(C(=O)/C=C/c2cc3c(cc2Br)OCO3)cc1S(N)(=O)=O | SRB | 10 µM |  | inhibition | 100%
C=C(Cl)C(=O)Nc1cc(Nc2nc(N3CCCC3)c3sccc3n2)c(OC)cc1N(C)CCN(C)C | MTT |  |  | IC50 | 6.48 µM
COc1ccccc1/C=C/C(=O)c1ccc(OC)c(S(N)(=O)=O)c1 | SRB |  | 48 h | GI50 | 2.1 µM
COc1cccc(Oc2ccccc2NC(=O)CNC(=O)c2cccc3ccccc23)c1 | SRB |  | 48 h | GI50 | 0.295 µM
COc1ccc(C(=O)/C=C/c2ccc3ccccc3c2)cc1S(N)(=O)=O | SRB |  | 48 h | GI50 | 3 µM
CCc1n(Cc2ccc3ccccc3n2)cc[n+]1Cc1ccc2ccccc2c1 | SRB |  |  | TGI | 10.8 µM
C=CC(=O)Nc1cc(Nc2nc(N3CCc4sccc4C3)c3cccnc3n2)c(OC)cc1N1CCSCC1 | MTT |  |  | IC50 | 0.229 µM
COc1ccc(C(=O)/C=C/c2cccnc2)cc1S(N)(=O)=O | SRB |  | 48 h | GI50 | 9.1 µM
